Results reported in ChEMBL document CHEMBL1671697, “Lipophilic bisphosphonates are potent inhibitors of Plasmodium liver-stage growth” (Antimicrob Agents Chemother, 2010).
Several values for one entry are separate records, joined by “and”; a condition that tells them apart may be missing. Equal values may be shown once. Activity calls are given as the source filed them. The rule behind the calls is not given here.

Legend:
[1] = test system: Plasmodium berghei; assay: Antiplasmodial activity against 5 X 10^6 blood stream Plasmodium berghei NK65 infected in 12 wk old C57BL/6 mouse assessed as delay in prepatent period at 20 mg/kg, ip administered once daily via a regimen of day 2, 1 pre-infection, on the day of infection followed by day 1 and 2 postinfection for 5 days by microscopic analysis; type: functional; conditions: route intraperitoneal
In short: (§1)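 Mice, five per group, were dosed i.p. daily for 5 days and challenged on day 0 with 5 × 10^6 blood-stage P. berghei parasites. Parasitemia was monitored by blood smear, and the delay in prepatent period was recorded.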

[2] = test system: Plasmodium berghei; assay: Antiplasmodial activity against Plasmodium berghei NK65 infected in 12 wk old BALB/c mouse assessed as prepatent period at 20 mg/kg, ip administered once daily via regimen of 1 preinfection, on day of infection followed by regimen of 1 day post infection for 3 days by microscopic analysis; type: functional; conditions: route intraperitoneal
[3] = test system: Plasmodium berghei; assay: Antiplasmodial activity against Plasmodium berghei NK65 infected in 12 wk old BALB/c mouse assessed as prepatent period at 17 mg/kg, ip administered once daily on the day of infection followed by day 1 postinfection for 2 days by microscopic analysis; type: functional; conditions: route intraperitoneal
[4] = test system: Plasmodium berghei; assay: Antiplasmodial activity against Plasmodium berghei NK65 infected in 8 wk old C57BL/6 mouse assessed as prepatent period at 20 mg/kg, ip administered once daily via regimen of […], on the day of infection followed by day 1 postinfection for 4 days by microscopic analysis; type: functional; conditions: route intraperitoneal
[5] = Inhibition of Plasmodium vivax GGPPS
[6] = test system: Plasmodium berghei; assay: Antiplasmodial activity against Plasmodium berghei NK65 infected in 12 wk old C57BL/6 mouse assessed as prepatent period at 20 mg/kg, ip administered once daily via a regimen of day 1 pre-infection, on the day of infection followed by day 1 postinfection for 3 days by microscopic analysis; type: functional; conditions: route intraperitoneal
[7] = test system: Plasmodium berghei; assay: Antiplasmodial activity against Plasmodium berghei NK65 infected in 12 wk old BALB/c mouse assessed as prepatent period assessed as complete suppression of parasitemia at 20 mg/kg, ip administered once daily via a regimen of day 2, 1 pre-infection, on the day of infection followed by day 1 and 2 postinfection […] by microscopic analysis; type: functional; conditions: route intraperitoneal
[8] = Partition coefficient, log P of the compound; type: physicochemical; conditions: octanol/water
[9] = test system: Plasmodium falciparum; assay: Antiplasmodial activity against chloroquine-sensitive Plasmodium falciparum 3D7 assessed as suppression of parasitemia by microscopic analysis
[10] = Inhibition of Plasmodium vivax FPPS
[11] = test system: Plasmodium berghei; assay: Antiplasmodial activity against Plasmodium berghei NK65 infected in 12 wk old C57BL/6 mouse assessed as prepatent period at 10 mg/kg, ip administered once daily via a regimen of day 1 pre-infection, on the day of infection followed by day 1 postinfection for 3 days by microscopic analysis; type: functional, organism-based; design: dose 10 mg/kg
[12] = Cytotoxicity against human HepG2 cells after 22 hrs; type: cell-based; conditions: read-out: TC50
In short: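 HepG2 cells were seeded at 70% confluence the day before treatment, then exposed to a range of inhibitor concentrations for 22 h at 37°C, 5% CO2. CellTiter One reagent was then added for 2 h more, and OD495 was read. IC50 (TC50) was fit by nonlinear regression of percent viable cells against concentration.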

[13] = test system: Plasmodium berghei; assay: Antiplasmodial activity against Plasmodium berghei NK65 infected in 12 wk old BALB/c mouse assessed as prepatent period at 5 mg/kg, ip administered once daily on the day of infection followed by day 1 postinfection for 2 days by microscopic analysis; type: functional; conditions: route intraperitoneal
[14] = test system: Plasmodium berghei; assay: Antiplasmodial activity against 5 X 10^6 blood stream Plasmodium berghei NK65 infected in 12 wk old C57BL/6 mouse assessed as parasitemia at 20 mg/kg, ip administered once daily via a regimen of day 2, 1 pre-infection, on the day of infection followed by day 1 and 2 postinfection for 5 days by microscopic analysis; type: functional; conditions: route intraperitoneal; in short: as §1
[15] = test system: Plasmodium berghei; assay: Antiplasmodial activity against 5 X 10^6 blood stream Plasmodium berghei NK65 infected in 12 wk old C57BL/6 mouse assessed as prepatent period at 20 mg/kg, ip administered once daily via a regimen of day 2, 1 pre-infection, on the day of infection followed by day 1 and 2 postinfection for 5 days by microscopic analysis; type: functional; conditions: route intraperitoneal; in short: as §1
[16] = test system: Plasmodium berghei; assay: Antiplasmodial activity against Plasmodium berghei NK65 infected in 8 wk old C57BL/6 mouse assessed as prepatent period at 20 mg/kg, ip administered once daily via a regimen of day 1 pre-infection, on the day of infection followed by day 1, 2 and 3 days postinfection […] by microscopic analysis; type: functional; conditions: route intraperitoneal
[17] = test system: Plasmodium berghei; assay: Antimalarial activity against Plasmodium berghei NK65 infected in human HepG2 cells after 48 hrs by RT-PCR; type: functional, organism-based; conditions: NK65, HepG2, 48 h
In short: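 P. berghei NK65 sporozoites (10,000 per well) added to human HepG2 monolayers seeded the day before, in DMEM with 10% FBS, with compound diluted in PBS; 37°C, 5% CO2, 48 h. Medium and compound were renewed at 24 h. Parasite 18S rRNA copies were quantified by real-time PCR against a plasmid standard and expressed relative to untreated control. IC50 was obtained by nonlinear regression.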

[18] = test system: Plasmodium berghei; assay: Antiplasmodial activity against Plasmodium berghei NK65 infected in 12 wk old C57BL/6 mouse assessed as prepatent period at 10 mg/kg, ip administered once daily via a regimen of day 2, 1 days pre-infection, on the day of infection followed by day 1 postinfection for 4 days by microscopic analysis; type: functional, organism-based; design: dose 10 mg/kg
[19] = test system: Plasmodium falciparum; assay: Antiplasmodial activity against chloroquine-resistant Plasmodium falciparum W2mef assessed as suppression of parasitemia by microscopic analysis
[20] = test system: Plasmodium berghei; assay: Antiplasmodial activity against 3000 Plasmodium berghei NK65 liver stage sporozoites infected in 12 wk old C57BL/6 mouse assessed as delay in prepatent period at 20 mg/kg, ip administered once daily via a regimen of day 2, 1 pre-infection, on the day of infection followed by day 1 and 2 postinfection for 5 days by microscopic analysis; type: functional; conditions: route intraperitoneal
In short: (§2)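 Mice were given compound i.p. once daily from 2 days before to 2 days after sporozoite challenge (5 doses). Challenge was 3,000 infectious P. berghei sporozoites. Parasitemia was followed by blood smear until 3–5%, then mice were sacrificed. Complete protection means no blood-stage parasites in smears; observation lasted 28 days.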

[21] = test system: Plasmodium berghei; assay: Antiplasmodial activity against 3000 Plasmodium berghei NK65 liver stage sporozoites infected in 12 wk old C57BL/6 mouse assessed as delay in prepatent period at 1.5 mg/kg, ip administered once daily via a regimen of day 2, 1 pre-infection, on the day of infection followed by day 1 and 2 postinfection for 5 days by microscopic analysis; type: functional; conditions: route intraperitoneal; in short: as §2
[22] = test system: Plasmodium berghei; assay: Antiplasmodial activity against 5 X 10^6 blood stream Plasmodium berghei NK65 infected in 12 wk old C57BL/6 mouse assessed as delay in prepatent period at 1.5 mg/kg, ip administered once daily via a regimen of day 2, 1 pre-infection, on the day of infection followed by day 1 and 2 postinfection for 5 days by microscopic analysis; type: functional; conditions: route intraperitoneal; in short: as §1
[23] = test system: Plasmodium berghei; assay: Antiplasmodial activity against 5 X 10^6 blood stream Plasmodium berghei NK65 infected in 12 wk old C57BL/6 mouse assessed as parasitemia at 1.5 mg/kg, ip administered once daily via a regimen of day 2, 1 pre-infection, on the day of infection followed by day 1 and 2 postinfection for 5 days by microscopic analysis; type: functional; conditions: route intraperitoneal; in short: as §1
[24] = test system: Plasmodium berghei; assay: Antiplasmodial activity against Plasmodium berghei NK65 infected in 12 wk old BALB/c mouse assessed as prepatent period at 5 mg/kg, ip administered once daily via a regimen of day 2, 1 pre-infection, on the day of infection followed by day 1 and 2 postinfection […] by microscopic analysis; type: functional; conditions: route intraperitoneal
[25] = test system: Plasmodium berghei; assay: Antiplasmodial activity against 5 X 10^6 blood stream Plasmodium berghei NK65 infected in 12 wk old C57BL/6 mouse assessed as prepatent period at 1.5 mg/kg, ip administered once daily via a regimen of day 2, 1 pre-infection, on the day of infection followed by day 1 and 2 postinfection for 5 days by microscopic analysis; type: functional; conditions: route intraperitoneal; in short: as §1
[26] = test system: Plasmodium berghei; assay: Antiplasmodial activity against Plasmodium berghei NK65 infected in 12 wk old C57BL/6 mouse assessed as prepatent period at 0.5 mg/kg, ip administered once daily via a regimen of day 2, 1 pre-infection, on the day of infection followed by day 1 postinfection for 4 days by microscopic analysis; type: functional; conditions: route intraperitoneal
[27] = test system: Plasmodium berghei; assay: Antiplasmodial activity against Plasmodium berghei NK65 infected in C57BL/6 mouse assessed as completed protection of mouse, ip administered once daily via a regimen of day 2, 1 pre-infection, on day of infection followed by a regimen of day 1 and 2 post infection for 5 days measured after 28 days; type: functional, organism-based; in short: as §2
[28] = test system: Plasmodium berghei; assay: Antiplasmodial activity against Plasmodium berghei NK65 infected in 12 wk old C57BL/6 mouse assessed as prepatent period at 1.5 mg/kg, ip administered once daily via a regimen of day 2, 1 pre-infection, on the day of infection followed by day 1 and 2 postinfection for 5 days by microscopic analysis; type: functional; conditions: route intraperitoneal
[29] = test system: Plasmodium berghei; assay: Antiplasmodial activity against 3000 Plasmodium berghei NK65 liver stage sporozoites infected in 12 wk old C57BL/6 mouse assessed as delay in prepatent period at 0.8 mg/kg, ip administered once daily via a regimen of day 2, 1 pre-infection, on the day of infection followed by day 1 and 2 postinfection for 5 days by microscopic analysis; type: functional; conditions: route intraperitoneal; in short: as §2
[30] = test system: Plasmodium berghei; assay: Antiplasmodial activity against Plasmodium berghei NK65 infected in 12 wk old C57BL/6 mouse assessed as prepatent period at 0.8 mg/kg, ip administered once daily via a regimen of day 2, 1 pre-infection, on the day of infection followed by day 1, 2 and 3 days postinfection […] by microscopic analysis; type: functional; conditions: route intraperitoneal
[31] = test system: Plasmodium berghei; assay: Antiplasmodial activity against Plasmodium berghei NK65 infected in 12 wk old C57BL/6 mouse assessed as prepatent period at 5 mg/kg, ip administered once daily via a regimen of day 2, 1 pre-infection, on the day of infection followed by day 1 and 2 postinfection for 5 days by microscopic analysis; type: functional; conditions: route intraperitoneal
[32] = test system: Plasmodium berghei; assay: Antiplasmodial activity against Plasmodium berghei NK65 infected in 14 wk old C57BL/6 mouse assessed as prepatent period at 5 mg/kg, ip administered once daily via a regimen of day 2, 1 pre-infection, on the day of infection followed by day 1 and 2 postinfection […] by microscopic analysis; type: functional, organism-based; design: dose 5 mg/kg
[33] = test system: Plasmodium berghei; assay: Antiplasmodial activity against 3000 Plasmodium berghei NK65 liver stage sporozoites infected in 12 wk old C57BL/6 mouse assessed as delay in prepatent period at 5 mg/kg, ip administered once daily via a regimen of day 2, 1 pre-infection, on the day of infection followed by day 1 and 2 postinfection for 5 days by microscopic analysis; type: functional; conditions: route intraperitoneal; in short: as §2

Compound | IC50 [5] | Ki [5] | logP [8] | IC50 [9] | IC50 [10] | Ki [10] | CC50 at 22 h [12] | IC50 [17] | IC50 [19] | further results
O=P(O)(O)C(O)(Cc1cccnc1)P(=O)(O)O [RISEDRONIC ACID] | 1.1 µM | 0.024 µM | -5.5 | 1.2 µM | 1.7 µM | 0.048 µM | 13000 µM | 16 µM | 1.4 µM | Activity [1]: 1 days; Activity [2]: 0.5 days; Activity [3]: 1 days; Activity [4]: 4 days; Activity [6]: 2.5 days; Activity [7]: 8 days and 3 days; Activity [11]: inactive; Activity [13]: 0.5 days; Activity [14]: 0.09%; Activity [15]: 2 days; Activity [16]: 6 days; Activity [18]: inactive; Activity [20]: 4 days
CCCCCCCCCCOc1ccc[n+](CC(P(=O)([O-])O)P(=O)(O)O)c1 (centres undefined) | 0.56 µM | 0.013 µM |  | 0.67 µM | 1.5 µM | 0.043 µM | 2000 µM | 10 µM | 0.59 µM | Activity [21]: >28 days; logP ([8]; read-out: logP): -1.2; Activity [22]: 4 days; Activity [23]: 0.01%; Activity [24]: >28 days; Activity [25]: 5 days; Activity [26]: 3 days; Activity [27]: Active; Activity [28]: >28 days
CCCCCCCCN(C)CC(P(=O)(O)O)P(=O)(O)O | 0.63 µM | 0.015 µM | -4.1 | 0.65 µM | 1.5 µM | 0.043 µM | 1000 µM | 8.8 µM | 2 µM | Activity [29]: 3 days; Activity [30]: 7 days
COC(=O)[C@H](CC(C)C)NC(=O)c1ccc(NC[C@@H](N)CS)cc1-c1cccc2ccccc12 |  |  |  |  |  |  |  | 30 µM |  | Activity [31]: 4 days; Activity [32]: inactive; Activity [33]: 0 days
